D1 mod = D1 CRE-luciferase signal change, two-sided – cell-based, HEK293 D1, dopamine EC30, D1 allosteric modulator project, primary screen; AID 641, 2007; actives 5.9% (n = 58,000); dopamine EC30 potentiation; actives deviate in either direction; B-score at 10 µM;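 active means luminescence count or its row- and column-corrected plate score outside the 99.7% band of the plate's sample wells, on either side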
S1P1 ag pot = S1P1 agonists and agonism potentiators, primary screen, cell-based, primary and confirmation screens, CRE-bla reporter; Sphingosine 1-phosphate receptor 1 (Homo sapiens), P21453; S1P1 CRE-bla cells, forskolin, beta-lactamase FRET, potentiator mode; S1P1 agonist co-added at EC20, 2 nM; 100% = saturating reference agonist, 0% = basal; activation, % at 9.5 µM; actives 0.57% (n = 56,000);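 active means activation above a cutoff set at the mean activation of all tested compounds plus 3 SD, cut at about 54% in these data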;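 further: forskolin at 4 µM as EC80 and the EC20 agonist is SEW2871; 100% = SEW2871 at its EC100 plus forskolin at EC80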
Target sequence (P21453 whole entry, looked up): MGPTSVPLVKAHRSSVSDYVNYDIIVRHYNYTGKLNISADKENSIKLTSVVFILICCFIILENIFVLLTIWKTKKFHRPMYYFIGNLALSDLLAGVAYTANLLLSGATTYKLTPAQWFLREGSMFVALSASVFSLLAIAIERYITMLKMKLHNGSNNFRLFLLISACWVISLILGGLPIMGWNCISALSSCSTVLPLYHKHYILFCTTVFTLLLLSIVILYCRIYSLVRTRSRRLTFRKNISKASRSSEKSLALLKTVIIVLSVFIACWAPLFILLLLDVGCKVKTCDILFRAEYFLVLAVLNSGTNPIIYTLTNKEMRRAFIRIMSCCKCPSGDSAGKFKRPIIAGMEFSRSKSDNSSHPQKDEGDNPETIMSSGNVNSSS
M1 agonist = M1 muscarinic receptor agonists, primary screen, CHO-M1 cells, Fluo-4 calcium, agonist mode. Fluo-4 calcium fluorescence; hits give high values. B-score at 10 µM. actives 3% (n = 64,000). AID 626, 2007;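 active means fluorescence rise, raw or as B-score row- and column-corrected plate score, outside the 99.7% band of its plate's samples, either direction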
M1 antag = antagonists of rat M1 muscarinic receptor. Muscarinic acetylcholine receptor M1 (Rattus norvegicus), P08482. CHO-M1 cells, Fluo-4 calcium, ACh EC80 antagonist mode; hits give low values. B-score at 10 µM. actives 3.4% (n = 64,000). AID 628, 2007;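 active means calcium fluorescence response, raw or row-and-column corrected B-score, differing from the plate sample mean either way at a set confidence level, mostly lower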
S1P3 agonist = human S1P3 receptor agonists, primary screen, cell-based, primary and confirmation, NFAT-BLA reporter. actives 0.1% (n = 60,000). activation, % at 4.5 µM. AID 373, 2006. S1P3 NFAT-BLA reporter cells, agonism, FRET ratio; relative to 1 µM S1P, basal subtracted. Sphingosine 1-phosphate receptor 3 (Homo sapiens), Q99500;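 active means activation above the screen-wide mean plus 3 SD, cut at about 4.5% in these data, passing the limit was not always enough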
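Measure – % activation relative to 1 µM S1P (100%), per plate · System – stable CHO line with human S1P3, Gα16, NFAT-BLA reporter · Timing – cells plated overnight, compound 4 h 37 °C, substrate 2 h RT · Technique – fluorescent BLA substrate, ex 405 nm, em 460/535 nm ratio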
M1 ag confirm = rat M1 muscarinic receptor agonists, confirmation, CHO-M1 cells, Fluo-4 calcium, duplicate retest | shares compounds with M1 agonist | fluorescence change (max-min) at 10 µM | actives 19% (n = 1,700) | Fluo-4 calcium fluorescence, agonist mode; actives lie on both sides;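 active means fluorescence change differs from the solvent-only DMSO control mean at a set confidence level in both duplicate runs; inconclusive means differs from solvent-only control mean in just one of two runs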;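 further: an EC20 dose of acetylcholine follows compound addition during the same imaging run; raw fluorescence intensity difference in instrument units with no normalization to controls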
M4 ag counter = agonist activity at rat M4 receptor, confirmation, counter-screen for M1 allosteric modulator project, cell-based, agonist mode | shares compounds with M1 agonist | CHO M4/Gqi5 cells, Fluo-4 calcium fluorescence; actives lie on both sides | fluorescence change (max-min) at 10 µM | actives 9% (n = 1,700);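 active means fluorescence change differing from the plate's solvent-only control wells at 99.7% confidence in both duplicates, whether higher or lower; inconclusive means differs from solvent controls in only one of two duplicates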
* hit, by the source's call; u = inconclusive; x = no result given. In the library only some 11% were active in any assay of this set; here they are far more common.

SMILES | D1 mod | S1P1 ag pot | M1 agonist | M1 antag | S1P3 agonist | M1 ag confirm | M4 ag counter
CCCc1nc(SCc2cccnc2)c2c(=O)n(C)c(=O)n(C)c2n1 | x | -15 | 2.6* | -1* | 0 | -25* | -81*
COc1ccc(C)cc1NC(=O)c1cnc2scc(C)n2c1=O | -0.6 | -23 | -0.68 | 0.43 | 0 | x | x
CCN1C(=O)c2ccccc2S(=O)(=O)c2ccc(C(=O)NCc3cccnc3)cc21 | -0.14 | -19 | -0.59 | 0.24 | 0 | x | x
Cn1c(=O)n(C)c2cc(S(=O)(=O)NCCc3ccccc3)ccc21 | -0.42 | 4 | -3* | -0.25 | 0 | -16 | u
O=C(c1nc(-c2ccccc2)n(-c2ccccc2)n1)N1CCN(S(=O)(=O)c2ccccc2)CC1 | -0.39 | 2 | 3.8* | -3.8* | 1 | -8 | u
Cc1ccc2[nH]c3c(c2c1)CN(C(=O)CN1CC(C)OC(C)C1)CC3 (centres undefined) | x | -5 | 8.4* | -0.019 | -2 | 31 | 17
CC(=O)NCCN=C(C)c1sc2ccccc2c1O | -0.044 | -4 | 0.03 | -0.18 | -1 | x | x
C=CCOc1nc2c(c(=O)n(C)c(=O)n2C)n1Cc1ccccc1Cl | x | -2 | 0.79 | -0.013 | -2 | x | x
CN(CCCNC(=O)C1CCN(S(=O)(=O)N2CCC3(CC2)OCCO3)CC1)Cc1ccccc1 | -0.95 | x | -0.035 | -0.56 | x | x | x
CCN=C1SC(CC(=O)Nc2ccc(N3CCOCC3)cc2)C(=O)N1CC (centres undefined) | 1.1 | -12 | 2.8* | -0.66 | -1 | u | -52
CCOC(=O)N1CCC(N2CC34C=CC(O3)C(C(=O)O)C4C2=O)CC1 (centres undefined) | -0.021 | -26 | 0.73 | -0.57 | -1 | x | x
CC(=O)Nc1cccc(NC(=O)c2cc3ccccc3o2)c1 | x | -4 | 3.9 | -0.27 | 0 | x | x
COC(=O)c1ccc(-c2ccco2)n1Cc1nc(-c2ccc(OC)c(OC)c2)oc1C | 0.9 | -9 | 1.8* | 0.19 | 0 | -19 | -13
CCOC(=O)C1CCN(c2nc(C)nc3c2oc2ccccc23)CC1 | x | x | 0.9 | -0.98 | x | x | x
CC(C)NC(=O)c1cnc(N2CCN(c3ccccn3)CC2)c2ccccc12 | -0.72 | -14 | 5.8* | 0.095 | -1 | -18 | -29
O=C(CSc1nc(-c2cccs2)cc(C(F)(F)F)n1)NCCCn1ccnc1 | -1.2 | -10 | -0.0028 | 0.19 | -1 | x | x
Cc1nnc(C)n1N1C(=O)c2cccc3cccc(c23)C1=O | -0.38 | -9 | 0.5 | -0.7 | 0 | x | x
COc1cccc(OC)c1OCCCCCc1c(C)n[nH]c1C | -0.63 | 24 | 3* | -0.087 | 0 | -17 | -44
O=C(Nc1nc(-c2ccccc2)cs1)C1CCCN(S(=O)(=O)c2ccccc2)C1 (centres undefined) | 0.47 | 31 | 4.5* | -0.91 | 0 | u | -34
O=C(NC1CCCCCC1)C1CCN(S(=O)(=O)c2ccccc2)CC1 | -0.11 | -40 | 6.5* | 0.73 | -2 | u | u
Clc1ccc(OCCN2CCN(c3ncnc4sccc34)CC2)cc1 | -2.9 | 115* | 4.5* | -3.3* | -2 | 15 | -21
COc1ccccc1NC(=O)c1ccc(NS(=O)(=O)c2c(C)noc2C)cc1 | 0.036 | -7 | 0.33 | -0.39 | 0 | x | x
CCOC(=O)c1ccccc1NC(=O)CSc1nnnn1C1CCCCC1 | 0.06 | -10 | 0.044 | -1.9 | 1 | x | x
CCn1cc(C(=O)NCCCN2CCC(C)CC2)c2cc(OC)c(OC)cc2c1=O | 0.14 | -9 | 0.11 | 0.2 | 0 | x | x
Cc1cc(Br)ccc1NC(=O)CNC(=O)CN(C)Cc1nc2ccccc2c(=O)[nH]1 | -0.74 | 17 | -0.19 | 0.025 | -2 | x | x

Screening results (PubChem)
